Experimental data taken from ChEMBL document CHEMBL1255483, “Intra- and extracellular activities of dicloxacillin against Staphylococcus aureus in vivo and in vitro” (Antimicrob Agents Chemother, 2010).
≈ marks a conversion by molar mass, not a printed value. Calls of active or inactive are those of the source. No cut-off for these calls is given here.

Legend:
Staphylococcus aureus [1] = assay: Bacteriostatic activity against Staphylococcus aureus E19977 infected in human THP-1 cells at MIC after 5 hrs; format: functional, organism-based
Summary of the method: (§1)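 Human THP-1 macrophages were infected with opsonized S. aureus at 4 bacteria per macrophage for 45 min. Non-phagocytized bacteria were removed by washing and a brief incubation in PBS with gentamicin 50 mg/liter. Cells were then incubated up to 24 h with DCX over a wide range of extracellular concentrations. The read-out was Δlog CFU per mg cell protein versus time zero (n = 3), with sigmoidal fitting and Cstatic by interpolation.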

[2] = Cmax in NMRI mouse at 300 mg/kg, sc; format: ADME, organism-based; design: dose 300 mg/kg, route subcutaneous; settings: in vivo
Summary of the method: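 Single subcutaneous dicloxacillin doses were given to NMRI mice. EDTA plasma was assayed by microbiological bioassay with S. lutea ATCC 9391 (detection limit 1.5 mg/liter, linear to 100 mg/liter, CV ~5%). Cmax was obtained by noncompartmental analysis.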

Staphylococcus aureus [3] = assay: Bacteriostatic activity against Staphylococcus aureus E19977 infected in human THP-1 cells at 10 times MIC after 5 hrs; format: functional, organism-based; summary of the method: as §1
Mus musculus [4] = species: Mus musculus; assay: Protein binding in NMRI mouse infected with Staphylococcus aureus E19977 at 270 mg/l by ultrafiltration; format: ADME, organism-based; settings: in vivo
Summary of the method: (§2)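 Plasma binding was measured by ultrafiltration. EDTA blood from healthy mice, or from NMRI mice infected intraperitoneally for 6 h with E19977, was spiked with DCX at 10–400 mg/liter, with PBS controls. Samples were held 1 h at 37°C, then centrifuged through 30-kDa filters at 3,000 × g for 8 min at 37°C. Total and filtrate drug were measured by S. lutea bioassay.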

[5] = Half-life in NMRI mouse at 30 mg/kg, sc; format: ADME, organism-based; design: dose 30 mg/kg, route subcutaneous; settings: in vivo
Summary of the method: (§3)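 Single subcutaneous DCX doses given to NMRI mice. Blood was collected into EDTA tubes, and plasma drug was assayed by microbiological bioassay with S. lutea ATCC 9391 (detection limit 1.5 mg/liter, linear to 100 mg/liter). Values came from noncompartmental analysis. Terminal half-life was fitted monoexponentially to the last four time points. AUC24 combined the trapezoidal rule over mean points with exact integration of the fitted curve extrapolated to 24 h.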

Mus musculus [6] = species: Mus musculus; assay: Protein binding in NMRI mouse infected with Staphylococcus aureus E19977 at 30 mg/l by ultrafiltration; format: ADME, organism-based; settings: in vivo; summary of the method: as §2
Mus musculus [7] = species: Mus musculus; assay: Protein binding in NMRI mouse at 270 mg/l by ultrafiltration; format: ADME, organism-based; settings: in vivo; summary of the method: as §2
[8] = Ratio of fAUC (24 hrs) in NMRI mouse at 160 mg/kg administered every 3 hrs to MIC for Staphylococcus aureus E19977; format: functional
Summary of the method: (§4)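 Free-drug AUC24/MIC was modelled for repeated subcutaneous regimens. Single-dose NMRI plasma concentration-time curves were combined with the best-fitting square-root expression for the concentration-dependent free fraction. The result was divided by the E19977 MIC.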

Staphylococcus aureus [9] = assay: Bactericidal activity against Staphylococcus aureus E19977 assessed as log reduction in bacterial count at MIC after 5 hrs by time-kill assay; format: functional
Summary of the method: (§5)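 Broth time-kill: MSSA at 10⁶ CFU/ml exposed to a wide range of dicloxacillin concentrations. CFU counted after 5 and 24 h and expressed as change in log₁₀ CFU/ml from time zero. Multiples refer to the MIC by CLSI microdilution at pH 7.4. n = 3.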

Staphylococcus aureus [10] = assay: Bacteriostatic activity against Staphylococcus aureus E19977 infected in human THP-1 cells at 100 times MIC after 5 hrs; format: functional, organism-based; summary of the method: as §1
[11] = Ratio of fCmax in NMRI mouse at 200 mg/kg administered every 6 hrs to MIC for Staphylococcus aureus E19977; format: functional
Summary of the method: (§6)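 Free Cmax/MIC was modelled, not measured. Single-dose subcutaneous plasma curves from NMRI mice were projected to the multiple-dose regimens. Free fraction came from a square-root fit of unbound fraction versus total concentration. Binding was measured by ultrafiltration of mouse plasma spiked with 10–400 mg/liter and held 1 h at 37°C. MIC was for strain E19977.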

Staphylococcus aureus [12] = assay: Antimicrobial activity against Staphylococcus aureus E19977 infected in human THP-1 cells after 24 hrs; format: functional, organism-based; settings: E19977, THP-1, 24 h; summary of the method: as §1
[13] = Ratio of fCmax in NMRI mouse at 160 mg/kg administered every 3 hrs to MIC for Staphylococcus aureus E19977; format: functional; summary of the method: as §6
Staphylococcus aureus [14] = assay: Bacteriostatic activity against Staphylococcus aureus E19977 after 24 hrs; format: functional
Summary of the method: (§7)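 Extracellular broth time- and concentration-kill test. The inoculum was ~10⁶ CFU/ml, exposed to a wide range of DCX concentrations, with CFU counted after 5 and 24 h. The read-out was Δlog CFU/ml versus time zero (mean ± SD, n = 3). A sigmoidal fit with slope 1 gave Emax and EC50. Cstatic was read by graphical interpolation as the concentration giving no change from the inoculum.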

Staphylococcus aureus [15] = assay: Bacteriostatic activity against Staphylococcus aureus ATCC 25923 infected in human THP-1 cells at MIC after 5 hrs; format: functional, organism-based; summary of the method: as §1
Mus musculus [16] = species: Mus musculus; assay: Protein binding in NMRI mouse infected with Staphylococcus aureus E19977 at 10 mg/l by ultrafiltration; format: ADME, organism-based; settings: in vivo; summary of the method: as §2
Staphylococcus aureus [17] = assay: Bacteriostatic activity against Staphylococcus aureus ATCC 25923 infected in human THP-1 cells at 100 times MIC after 5 hrs; format: functional, organism-based; summary of the method: as §1
Staphylococcus aureus [18] = assay: Bacteriostatic activity against Staphylococcus aureus ATCC 25923 infected in human THP-1 cells at MIC after 24 hrs; format: functional, organism-based; summary of the method: as §1
Staphylococcus aureus [19] = assay: Bacteriostatic activity against Staphylococcus aureus E19977 infected in human THP-1 cells after 24 hrs; format: functional; summary of the method: as §1
[20] = Ratio of fAUC (24 hrs) in NMRI mouse at 80 mg/kg administered every 8 hrs to MIC for Staphylococcus aureus E19977; format: functional
Summary of the method: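 Modeled free AUC over 24 h divided by the MIC, not measured directly. Single subcutaneous DCX doses were given to NMRI mice, and plasma was assayed by S. lutea bioassay. Noncompartmental analysis used trapezoidal mean points plus a fitted monoexponential extrapolated to 24 h. Free fraction came from a square-root fit to plasma ultrafiltration binding (10–400 mg/liter spike, 1 h, 37°C). The MIC was measured by broth microdilution at pH 7.4.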

Staphylococcus aureus [21] = assay: Bactericidal activity against Staphylococcus aureus ATCC 25923 assessed as log reduction in bacterial count at 100 times MIC after 24 hrs by time-kill assay; format: functional; summary of the method: as §5
[22] = fT>MIC in Staphylococcus aureus E19977 infected NMRI mouse at 120 mg/kg administered every 3 hrs; format: functional
Summary of the method: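 Calculated percentage of 24 h at steady state that free plasma DCX exceeds the strain MIC (microdilution, pH 7.4). Concentrations were simulated from single subcutaneous dose plasma curves in NMRI mice (S. lutea bioassay), adjusted with a square-root model of concentration-dependent free fraction from ultrafiltration. The regimen was dosed subcutaneously in mice infected intraperitoneally with 10^7.4 CFU, and peritoneal CFU were read after 24 h of therapy.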

[23] = AUC (24 hrs) in NMRI mouse at 300 mg/kg, sc; format: ADME, organism-based; design: time < 24 hr, dose 300 mg/kg, route subcutaneous; settings: plasma; summary of the method: as §3
[24] = Ratio of fAUC (24 hrs) in NMRI mouse at 120 mg/kg administered every 6 hrs to MIC for Staphylococcus aureus E19977; format: functional; summary of the method: as §4
Staphylococcus aureus [25] = assay: Antimicrobial activity against Staphylococcus aureus ATCC 25923 after 24 hrs; format: functional, organism-based; settings: ATCC 25923, 24 h; summary of the method: as §7
Mus musculus [26] = species: Mus musculus; assay: Protein binding in NMRI mouse at 180 mg/l by ultrafiltration; format: ADME, organism-based; settings: in vivo; summary of the method: as §2
[27] = Ratio of fCmax in NMRI mouse at 200 mg/kg administered every 4 hrs to MIC for Staphylococcus aureus E19977; format: functional; summary of the method: as §6

Question: Which Activity (Staphylococcus aureus [1]) does the source give for `Cc1onc(-c2c(Cl)cccc2Cl)c1C(=O)N[C@@H]1C(=O)N2[C@@H]1SC(C)(C)[C@@H]2C(=O)O` [DICLOXACILLIN] here?
Answer: Active

Question: What about the Cmax [2] of the same molecule?
Answer: 529 µg/mL

Question: What about the Activity (Staphylococcus aureus [3]) of the same molecule?
Answer: Active

Question: And the Activity (Mus musculus [4])?
Answer: 80.7%

Question: What about the half-life [5] of the same molecule?
Answer: 19 min

Question: What about the Activity (Mus musculus [6]) of the same molecule?
Answer: 91.9%

Question: What about the Activity (Mus musculus [7]) of the same molecule?
Answer: 84.9%

Question: What about the fAUC/MIC [8] of the same molecule?
Answer: 556.4 h

Question: What about the FC (Staphylococcus aureus [9]) of the same molecule?
Answer: <1

Question: What about the Activity (Staphylococcus aureus [10]) of the same molecule?
Answer: Active

Question: What about the Ratio [11] of the same molecule?
Answer: 101.92

Question: What about the EC50 (Staphylococcus aureus [12]) of the same molecule?
Answer: 0.31 µg/mL (≈ 0.659 µM)

Question: What about the Ratio [13] of the same molecule?
Answer: 81.58

Question: And the Activity (Staphylococcus aureus [14])?
Answer: 0.43 mg/L

Question: What about the Activity (Staphylococcus aureus [15]) of the same molecule?
Answer: Active

Question: And the Activity (Mus musculus [16])?
Answer: 93.6%

Question: And the Activity (Staphylococcus aureus [17])?
Answer: Active

Question: What about the Activity (Staphylococcus aureus [18]) of the same molecule?
Answer: Active

Question: And the Activity (Staphylococcus aureus [19])?
Answer: 0.89 mg/L

Question: And the fAUC/MIC [20]?
Answer: 63.49 h

Question: What about the FC (Staphylococcus aureus [21]) of the same molecule?
Answer: 3

Question: And the “fT>MIC” value [22]?
Answer: 75.56%

Question: What about the AUC at 24 h [23] of the same molecule?
Answer: 726 µg·h/mL

Question: What about the fAUC/MIC [24] of the same molecule?
Answer: 175.82 h

Question: And the EC50 (Staphylococcus aureus [25])?
Answer: 0.06 µg/mL (≈ 0.128 µM)

Question: What about the Activity (Mus musculus [26]) of the same molecule?
Answer: 87.2%

Question: And the Ratio [27]?
Answer: 101.92
